The source of these data is ChEMBL document CHEMBL4229410, “Facile construction of fused benzimidazole-isoquinolinones that induce cell-cycle arrest and apoptosis in colorectal cancer cells” (Bioorg Med Chem, 2018).

Series [1] addresses Tyrosine-protein kinase ABL1 (Homo sapiens, UniProt P00519). Briefly: Binding affinity to human phosphorylated ABL1 (S229 to K512 residues) expressed in mammalian expression system by KINOMEscan assay.
Series [2] deals with HT-29. The series can be described thus: Effect on total mTOR expression in human HT-29 cells up to 75 uM after 48 hrs by Western blot analysis. Type of series: ADME, cell-based. The conditions noted are these: ht-29, 48 h. An outline of the steps: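 HT29 or SW620 cells were treated at 0, 25, 50 and 75 μM for 48 h and lysed in RIPA with protease and phosphatase inhibitors. Protein was quantified by BCA. 50 μg lysate was run on 8–15% SDS-PAGE and transferred to PVDF. Blocking was 5% BSA/TBST for 2 h; primary antibodies were applied overnight at 4 °C, then HRP secondary 1 h at room temperature.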

Series [3] concerns the target Cyclin-dependent kinase 16 (Homo sapiens, UniProt Q00536). The series can be described thus: Inhibition of human PCTK1 (G160 to A474 residues) expressed in mammalian expression system assessed as residual activity at 5 uM by KINOMEscan assay relative to control.
The target in series [4] is Cyclin-dependent kinase 19 (Homo sapiens, UniProt Q9BWU1). The series can be described thus: Binding affinity to human CDK11 (M1 to N360 residues) expressed in bacterial expression system by KINOMEscan assay.
A short description of series [5]: Growth inhibition of human FHC cells after 48 hrs by MTT assay. Type of series: cell-based. On the technique in general: Tetrazolium dyes change colour on reduction, which living cells bring about.
The target in series [6] is Mitogen-activated protein kinase kinase kinase 9 (Homo sapiens, UniProt P80192). Briefly: Binding affinity to human MLK1 (V88 to W426 residues) expressed in bacterial expression system by KINOMEscan assay.
For series [7], the target named is Tyrosine-protein kinase JAK3 (Homo sapiens) (UniProt P52333). Briefly: Inhibition of human JAK3 JH1 catalytic domain (I781 to S1124 residues) expressed in mammalian expression system assessed as residual activity at 5 uM by KINOMEscan assay relative to control.
In series [8] the target is Mitogen-activated protein kinase 10 (Homo sapiens, UniProt P53779). The series can be described thus: Inhibition of human JNK3 (V28 to Q422 residues) expressed in mammalian expression system assessed as residual activity at 5 uM by KINOMEscan assay relative to control.
Series [9] concerns the target Mitogen-activated protein kinase 8 (Homo sapiens, UniProt P45983). Briefly: Inhibition of full length human JNK1 (M1 to Q384 residues) expressed in mammalian expression system assessed as residual activity at 5 uM by KINOMEscan assay relative to control.
In series [10] the test system is HT-29. Briefly: Cell cycle arrest in human HT-29 cells assessed as accumulation at G2-phase at 50 uM after 48 hrs by propidium iodide staining based flow cytometry (reference value: 15.45%). In kind it is functional. In general terms: In flow cytometry, cells or beads pass a laser one at a time.
Series [11] concerns the target Platelet-derived growth factor receptor alpha (Homo sapiens, UniProt P16234). Briefly: Inhibition of human PDGFRA (V575 to D1002 residues) expressed in mammalian expression system assessed as residual activity at 5 uM by KINOMEscan assay relative to control.
For series [12], the target named is Serine/threonine-protein kinase mTOR (Homo sapiens) (UniProt P42345). The series can be described thus: Inhibition of mTOR in human HT-29 cells assessed as reduction in 4EBP1 phosphorylation up to 75 uM after 48 hrs by Western blot analysis. In kind it is cell-based. (In general: A western blot detects proteins with antibodies after separation by electrophoresis.)

The target in series [13] is Fibroblast growth factor receptor 2 (Homo sapiens, UniProt P21802). The series can be described thus: Inhibition of partial length human FGFR2 (D457 to E769 residues) expressed in bacterial expression system assessed as residual activity at 5 uM by KINOMEscan assay relative to control.
Series [14] has as its target Dual specificity mitogen-activated protein kinase kinase 2 (Homo sapiens, UniProt P36507). The series can be described thus: Inhibition of full length human MEK2 (M1 to V400 residues) expressed in mammalian expression system assessed as residual activity at 5 uM by KINOMEscan assay relative to control.
The target of series [15] is Serine/threonine-protein kinase PLK4 (Homo sapiens, UniProt O00444). The series can be described thus: Binding affinity to partial length human PLK4 (M1 to S273 residues) expressed in mammalian expression system by KINOMEscan assay.
In series [16] the target is Tyrosine-protein kinase BTK (Homo sapiens, UniProt Q06187). The series can be described thus: Inhibition of full length human BTK (M1 to S659 residues) expressed in mammalian expression system assessed as residual activity at 5 uM by KINOMEscan assay relative to control.
Series [17] deals with Tyrosine-protein kinase JAK3 (Homo sapiens, UniProt P52333). The series can be described thus: Binding affinity to human JAK3 JH1 catalytic domain (I781 to S1124 residues) expressed in mammalian expression system by KINOMEscan assay.
Series [18] concerns the target Mitogen-activated protein kinase 11 (Homo sapiens, UniProt Q15759). The series can be described thus: Inhibition of full length human p38beta (M1 to Q364 residues) expressed in bacterial expression system assessed as residual activity at 5 uM by KINOMEscan assay relative to control.
The test system of series [19] is HT-29. The series can be described thus: Induction of apoptosis in human HT-29 cells assessed as necrotic cells at 50 uM after 48 hrs by Annexin-V-FITC/propidium iodide staining based flow cytometry (reference value: 1.6%). In kind it is functional.
The target of series [20] is Atypical kinase COQ8A, mitochondrial (Homo sapiens, UniProt Q8NI60). Briefly: Inhibition of […] human ADCK3 (M280 to Q647 residues) expressed in bacterial expression system assessed as residual activity at 5 uM by KINOMEscan assay relative to control.
Series [21] concerns the target Casein kinase I isoform delta (Homo sapiens, UniProt P48730). Briefly: Inhibition of full length human CSNK1D (M1 to K409 residues) expressed in bacterial expression system assessed as residual activity at 5 uM by KINOMEscan assay relative to control.
The target of series [22] is RAF proto-oncogene serine/threonine-protein kinase (Homo sapiens, UniProt P04049). Briefly: Binding affinity to human RAF1 (I330 to T640 residues) expressed in bacterial expression system by KINOMEscan assay.
Series [23] addresses Serine/threonine-protein kinase Chk1 (Homo sapiens) (UniProt O14757). Briefly: Inhibition of human CHEK1 (M1 to G289 residues) expressed in bacterial expression system assessed as residual activity at 5 uM by KINOMEscan assay relative to control.

Active and inactive are the calls of the source. The calls are words filed in the database; no cut-off is given here.

Sequence of Platelet-derived growth factor receptor alpha (P16234 whole entry, the tested form may be a part): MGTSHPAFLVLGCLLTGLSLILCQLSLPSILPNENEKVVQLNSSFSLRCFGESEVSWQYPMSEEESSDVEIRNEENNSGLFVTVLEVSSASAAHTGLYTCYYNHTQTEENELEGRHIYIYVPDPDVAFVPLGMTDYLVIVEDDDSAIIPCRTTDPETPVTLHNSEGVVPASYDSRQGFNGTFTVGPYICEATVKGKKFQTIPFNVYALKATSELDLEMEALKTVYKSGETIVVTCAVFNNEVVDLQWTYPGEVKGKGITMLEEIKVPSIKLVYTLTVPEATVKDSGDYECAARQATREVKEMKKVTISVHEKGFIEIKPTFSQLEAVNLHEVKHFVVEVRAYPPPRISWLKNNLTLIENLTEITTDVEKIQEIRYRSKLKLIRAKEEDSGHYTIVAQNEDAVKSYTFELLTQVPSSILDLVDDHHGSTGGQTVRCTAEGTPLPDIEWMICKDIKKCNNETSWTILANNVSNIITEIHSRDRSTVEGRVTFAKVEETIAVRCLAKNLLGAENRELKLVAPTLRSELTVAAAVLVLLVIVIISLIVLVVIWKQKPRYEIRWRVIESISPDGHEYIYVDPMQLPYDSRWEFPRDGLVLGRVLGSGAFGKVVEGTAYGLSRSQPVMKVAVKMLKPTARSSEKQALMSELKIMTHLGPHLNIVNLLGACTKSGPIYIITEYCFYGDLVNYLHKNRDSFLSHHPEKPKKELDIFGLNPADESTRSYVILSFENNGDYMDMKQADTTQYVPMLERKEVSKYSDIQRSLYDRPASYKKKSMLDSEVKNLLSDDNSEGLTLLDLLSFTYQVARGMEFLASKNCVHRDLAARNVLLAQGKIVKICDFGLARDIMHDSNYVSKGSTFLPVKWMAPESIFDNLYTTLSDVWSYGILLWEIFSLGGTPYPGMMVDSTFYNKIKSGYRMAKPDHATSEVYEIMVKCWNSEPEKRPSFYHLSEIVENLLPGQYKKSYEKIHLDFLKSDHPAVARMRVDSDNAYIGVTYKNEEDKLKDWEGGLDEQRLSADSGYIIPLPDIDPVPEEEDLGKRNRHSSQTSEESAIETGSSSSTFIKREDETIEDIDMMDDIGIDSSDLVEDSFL
Sequence of Serine/threonine-protein kinase PLK4 (O00444 whole entry, the tested form may be a part): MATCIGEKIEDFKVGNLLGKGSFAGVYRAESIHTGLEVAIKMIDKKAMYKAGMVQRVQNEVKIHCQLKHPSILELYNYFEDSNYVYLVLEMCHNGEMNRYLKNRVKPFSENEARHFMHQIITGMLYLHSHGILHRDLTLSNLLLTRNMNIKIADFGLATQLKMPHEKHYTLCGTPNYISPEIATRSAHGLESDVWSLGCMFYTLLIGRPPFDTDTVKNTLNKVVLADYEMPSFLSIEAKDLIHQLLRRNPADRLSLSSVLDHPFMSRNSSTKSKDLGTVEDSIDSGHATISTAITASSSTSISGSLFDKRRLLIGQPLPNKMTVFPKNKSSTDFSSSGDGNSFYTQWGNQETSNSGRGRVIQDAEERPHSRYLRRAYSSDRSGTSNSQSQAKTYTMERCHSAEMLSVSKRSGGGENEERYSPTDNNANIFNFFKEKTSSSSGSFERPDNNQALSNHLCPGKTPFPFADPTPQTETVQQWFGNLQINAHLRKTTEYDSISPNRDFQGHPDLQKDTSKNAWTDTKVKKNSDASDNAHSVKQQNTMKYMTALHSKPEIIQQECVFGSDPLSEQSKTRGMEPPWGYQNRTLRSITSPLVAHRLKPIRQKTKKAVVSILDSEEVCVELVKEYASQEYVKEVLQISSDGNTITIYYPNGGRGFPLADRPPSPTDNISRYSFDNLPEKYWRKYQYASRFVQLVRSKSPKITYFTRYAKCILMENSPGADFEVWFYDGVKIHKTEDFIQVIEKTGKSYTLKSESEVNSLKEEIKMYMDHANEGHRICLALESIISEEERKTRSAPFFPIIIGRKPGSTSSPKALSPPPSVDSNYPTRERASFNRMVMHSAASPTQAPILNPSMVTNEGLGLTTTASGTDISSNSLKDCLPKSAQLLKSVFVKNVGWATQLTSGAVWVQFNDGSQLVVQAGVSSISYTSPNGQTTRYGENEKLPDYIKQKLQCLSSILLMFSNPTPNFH
Sequence of Mitogen-activated protein kinase 10 (P53779 whole entry, the tested form may be a part): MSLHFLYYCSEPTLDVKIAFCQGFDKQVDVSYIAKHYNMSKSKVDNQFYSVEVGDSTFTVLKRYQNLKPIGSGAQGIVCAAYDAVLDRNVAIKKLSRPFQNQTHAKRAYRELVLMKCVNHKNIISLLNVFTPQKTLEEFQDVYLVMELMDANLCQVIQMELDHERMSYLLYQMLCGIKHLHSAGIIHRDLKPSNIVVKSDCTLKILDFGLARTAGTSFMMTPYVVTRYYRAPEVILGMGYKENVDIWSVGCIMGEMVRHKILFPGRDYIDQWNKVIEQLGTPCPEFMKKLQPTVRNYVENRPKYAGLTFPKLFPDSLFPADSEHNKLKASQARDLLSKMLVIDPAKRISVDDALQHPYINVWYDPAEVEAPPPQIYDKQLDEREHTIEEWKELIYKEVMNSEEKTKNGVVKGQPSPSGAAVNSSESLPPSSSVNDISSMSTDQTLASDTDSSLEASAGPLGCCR
Sequence of Mitogen-activated protein kinase kinase kinase 9 (P80192 whole entry, the tested form may be a part): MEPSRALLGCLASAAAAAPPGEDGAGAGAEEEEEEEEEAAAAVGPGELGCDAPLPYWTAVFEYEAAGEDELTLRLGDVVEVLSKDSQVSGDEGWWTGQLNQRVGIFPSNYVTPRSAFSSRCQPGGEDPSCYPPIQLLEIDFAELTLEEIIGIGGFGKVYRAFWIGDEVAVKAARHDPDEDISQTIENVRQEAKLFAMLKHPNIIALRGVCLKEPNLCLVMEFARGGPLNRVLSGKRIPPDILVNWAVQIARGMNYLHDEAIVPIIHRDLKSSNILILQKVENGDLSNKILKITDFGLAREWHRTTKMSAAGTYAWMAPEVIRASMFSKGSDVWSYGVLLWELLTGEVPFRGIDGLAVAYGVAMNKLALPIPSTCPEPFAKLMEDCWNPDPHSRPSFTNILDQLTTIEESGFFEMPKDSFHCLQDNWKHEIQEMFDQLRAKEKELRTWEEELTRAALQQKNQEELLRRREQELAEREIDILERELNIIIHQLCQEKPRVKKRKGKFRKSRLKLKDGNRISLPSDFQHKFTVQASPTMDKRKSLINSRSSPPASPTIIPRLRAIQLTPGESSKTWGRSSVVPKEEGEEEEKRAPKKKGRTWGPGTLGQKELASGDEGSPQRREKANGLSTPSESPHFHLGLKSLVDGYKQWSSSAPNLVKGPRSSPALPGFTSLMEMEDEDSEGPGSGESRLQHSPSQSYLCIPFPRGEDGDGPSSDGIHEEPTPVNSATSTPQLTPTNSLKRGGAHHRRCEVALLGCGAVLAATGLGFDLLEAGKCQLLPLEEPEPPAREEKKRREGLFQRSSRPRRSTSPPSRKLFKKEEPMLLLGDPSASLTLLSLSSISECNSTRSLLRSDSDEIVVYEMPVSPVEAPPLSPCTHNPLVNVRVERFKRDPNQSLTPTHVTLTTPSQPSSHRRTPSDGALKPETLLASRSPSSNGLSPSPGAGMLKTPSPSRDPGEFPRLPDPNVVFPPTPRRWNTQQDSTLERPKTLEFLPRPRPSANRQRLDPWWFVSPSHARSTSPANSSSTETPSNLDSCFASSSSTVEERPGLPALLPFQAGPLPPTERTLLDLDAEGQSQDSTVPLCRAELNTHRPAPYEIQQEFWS
Sequence of Fibroblast growth factor receptor 2 (P21802 22-821 limits assumed): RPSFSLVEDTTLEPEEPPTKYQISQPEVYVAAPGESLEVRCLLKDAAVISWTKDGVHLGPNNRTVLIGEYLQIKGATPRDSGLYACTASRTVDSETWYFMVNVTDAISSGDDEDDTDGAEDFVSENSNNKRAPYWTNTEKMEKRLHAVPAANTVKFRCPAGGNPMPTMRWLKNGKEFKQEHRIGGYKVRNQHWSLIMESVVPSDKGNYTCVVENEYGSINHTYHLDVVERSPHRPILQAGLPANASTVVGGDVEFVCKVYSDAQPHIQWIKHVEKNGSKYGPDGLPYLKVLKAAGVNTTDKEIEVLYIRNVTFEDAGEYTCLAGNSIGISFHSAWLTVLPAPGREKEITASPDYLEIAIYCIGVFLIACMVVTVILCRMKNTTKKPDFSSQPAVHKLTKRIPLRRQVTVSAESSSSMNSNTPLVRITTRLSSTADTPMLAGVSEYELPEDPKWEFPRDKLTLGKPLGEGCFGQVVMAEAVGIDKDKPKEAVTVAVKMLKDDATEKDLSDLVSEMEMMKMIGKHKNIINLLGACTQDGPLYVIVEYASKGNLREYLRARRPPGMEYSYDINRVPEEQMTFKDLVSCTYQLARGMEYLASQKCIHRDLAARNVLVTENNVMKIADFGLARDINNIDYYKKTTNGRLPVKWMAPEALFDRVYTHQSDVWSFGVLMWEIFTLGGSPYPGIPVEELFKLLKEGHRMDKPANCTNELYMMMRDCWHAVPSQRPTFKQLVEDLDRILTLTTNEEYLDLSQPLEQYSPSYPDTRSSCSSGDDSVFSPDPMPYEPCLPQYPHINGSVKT
Sequence of RAF proto-oncogene serine/threonine-protein kinase (P04049 whole entry, the tested form may be a part): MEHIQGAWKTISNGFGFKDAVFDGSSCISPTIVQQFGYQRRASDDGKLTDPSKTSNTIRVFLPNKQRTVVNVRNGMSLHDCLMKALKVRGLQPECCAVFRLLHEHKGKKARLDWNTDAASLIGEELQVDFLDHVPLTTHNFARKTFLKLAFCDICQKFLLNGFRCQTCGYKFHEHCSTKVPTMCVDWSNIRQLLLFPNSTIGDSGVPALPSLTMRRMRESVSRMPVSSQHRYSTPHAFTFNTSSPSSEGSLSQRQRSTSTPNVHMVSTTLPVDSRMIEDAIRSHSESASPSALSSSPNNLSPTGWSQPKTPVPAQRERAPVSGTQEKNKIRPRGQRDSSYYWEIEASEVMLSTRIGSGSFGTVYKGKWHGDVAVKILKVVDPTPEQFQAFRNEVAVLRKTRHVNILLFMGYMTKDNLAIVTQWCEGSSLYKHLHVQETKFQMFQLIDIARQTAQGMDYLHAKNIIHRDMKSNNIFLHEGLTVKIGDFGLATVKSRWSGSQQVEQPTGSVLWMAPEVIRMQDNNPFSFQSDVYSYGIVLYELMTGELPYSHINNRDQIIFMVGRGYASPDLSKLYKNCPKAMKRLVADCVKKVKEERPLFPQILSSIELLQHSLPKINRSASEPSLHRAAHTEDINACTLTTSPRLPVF

`CC(C)CN(C(=O)c1cccnc1)c1c2ccccc2c(=O)n2c1[nH]c1ccccc12`: the dissociation constant Kd in [1], in series [4], in series [6], in [15], in [17] and in series [22] was at least 5 µM in each case. Further, the Activity result in the series with HT-29 [2] is “Non-Toxic”; in [3], 95%; in series [7] it was 73%; in [8] it was 95%; in series [9], 69%; in the series on HT-29 [10], 18.12%. For the same compound, the Activity in series [11] worked out at 100%; in series [13], 76%; in series [14] it was 82%; in series [16], 74%; in series [18] it was 100%; with HT-29 [19], 4.4%. In addition, the Activity in [20] turned out to be 100%; in series [21] it was 90%; in series [23], 83%. This compound also yielded a GI50 at 48 h in series [5] of over 200 µM. The inhibition entry in series [12] was “Active”.

By Kd is commonly meant the free concentration of one partner at which half of the binding sites on the other are occupied at equilibrium, for simple one-to-one binding. Low readings indicate higher affinity, high ones lower affinity. The GI50 is the concentration that inhibits growth by half. Low values mean more potent growth inhibition, high ones less potent growth inhibition.
